Results: ChEMBL document CHEMBL4334465, “SAR Studies on Aromatic Acylhydrazone-Based Inhibitors of Fungal Sphingolipid Synthesis as Next-Generation Antifungal Agents” (J Med Chem, 2019)
In brackets after ≈: the same amount, converted by molar mass.

Assays:
[Candida] auris [1] = Antifungal activity against Candida auris assessed as FICI in presence of fluconazole; format: functional, Candidozyma auris
How it was run: (§1)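 Checkerboard combination scored by fractional inhibitory concentration index. Acylhydrazone serially diluted 16 to 0.015 μg/mL (11 dilutions). Partner drug in seven dilutions: fluconazole 12 to 0.19 μg/mL, amphotericin B 5 to 0.078 μg/mL, caspofungin, itraconazole or voriconazole 8 to 0.007 μg/mL.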

Pichia kudriavzevii [2] = experiment: Antifungal activity against Candida krusei 6258 assessed as FICI in presence of voriconazole; format: functional; how it was run: as §1
Aspergillus fumigatus [3] = experiment: Antifungal activity against Aspergillus fumigatus assessed as FICI in presence of itraconazole; format: functional; how it was run: as §1
Pichia kudriavzevii [4] = experiment: Antifungal activity against Candida krusei 6258 assessed as FICI in presence of caspofungin; format: functional; how it was run: as §1
Aspergillus fumigatus [5] = experiment: Antifungal activity against Aspergillus fumigatus assessed as FICI in presence of fluconazole; format: functional; how it was run: as §1
Pichia kudriavzevii [6] = experiment: Antifungal activity against fluconazole-resistant Candida krusei assessed as FICI in presence of voriconazole; format: functional
How it was run: (§2)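 Checkerboard in 96-well plate. Test compound diluted 16 to 0.015 μg/mL (11 dilutions) against the partner drug in seven dilutions: fluconazole 12 to 0.19 μg/mL, caspofungin, itraconazole or voriconazole 8 to 0.007 μg/mL. Fractional inhibitory concentration index (FICI) calculated from the combinations.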

Candida parapsilosis [7] = experiment: Antifungal activity against Candida parapsilosis assessed as FICI in presence of caspofungin; format: functional; how it was run: as §1
Pichia kudriavzevii [8] = experiment: Antifungal activity against Candida krusei measured after 24 to 72 hrs; format: functional
How it was run: (§3)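 MIC by modified CLSI broth microdilution. Candida strains grown in YNB without ammonium sulfate or amino acids with 1% asparagine, pH 7.0, 2% glucose. Inoculum per CLSI M27A3. Compound serially diluted 32 to 0.03 μg/mL. Incubation 37°C, 5% CO₂, 24–72 h, then OD450. MIC80 taken as the lowest concentration giving 80% growth inhibition versus untreated control.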

Candida albicans [9] = experiment: Antifungal activity against Candida albicans assessed as FICI in presence of fluconazole; format: functional; how it was run: as §1
[Candida] auris [10] = Antifungal activity against Candida auris assessed as FICI in presence of itraconazole; format: functional, Candidozyma auris; how it was run: as §1
Cryptococcus neoformans [11] = experiment: Fungicidal activity against Cryptococcus neoformans H99 measured up to 96 hrs by time-kill assay; format: functional, organism-based; conditions: var grubii H99
How it was run: (§4)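 Overnight C. neoformans washed in PBS and resuspended in HEPES-buffered YNB, pH 7.4. 2 × 10⁴ cells exposed to a range of drug concentrations in 10 mL with 0.5% DMSO final, at 37°C, 5% CO₂, shaking at 200 rpm. Aliquots sampled over 96 h, diluted and plated on YPD; CFU counted after 48 h at 30°C.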

A549 = experiment: Cytotoxicity against human A549 cells after 24 to 48 hrs by MTT assay; format: functional; conditions: read-out: LD50 (the source's name)
How it was run: (§5)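 A549 and HepG2 kept in DMEM with 10% FBS and 1% pen-strep. At passage 7, seeded at 10⁵ cells/well and allowed to adhere 14 h. Compound added at 0.03–128 μg/mL, untreated wells as controls. Incubation 37°C, 5% CO₂ for 24 or 48 h. MTT (5 mg/mL in PBS) added for 4 h, formazan dissolved in DMSO, OD570.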

Candida parapsilosis [12] = experiment: Antifungal activity against Candida parapsilosis assessed as FICI in presence of voriconazole; format: functional; how it was run: as §1
Aspergillus fumigatus [13] = experiment: Antifungal activity against Aspergillus fumigatus measured after 24 to 72 hrs; format: functional
How it was run: (§6)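 Modified CLSI broth microdilution with inoculum per M27A3. Compounds were serially diluted 32 to 0.03 μg/mL. Media: C. neoformans in HEPES-buffered YNB without amino acids (pH 7.0, 2% glucose); Candida strains in YNB without ammonium sulfate or amino acids plus 1% asparagine (pH 7.0, 2% glucose); A. fumigatus in RPMI (pH 7.0, 2% glucose).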

Aspergillus fumigatus [14] = experiment: Antifungal activity against Aspergillus fumigatus assessed as FICI in presence of voriconazole; format: functional; how it was run: as §1
[Candida] auris [15] = Antifungal activity against Candida auris assessed as FICI in presence of caspofungin; format: functional, Candidozyma auris; how it was run: as §1
HepG2 = experiment: Cytotoxicity against human HepG2 cells after 24 to 48 hrs by MTT assay; format: functional; conditions: read-out: LD50 (the source's name); how it was run: as §5
Cryptococcus neoformans [16] = experiment: Antifungal activity against Cryptococcus neoformans H99 measured after 24 to 72 hrs; format: functional; conditions: var grubii H99; how it was run: as §6
[Candida] auris [17] = Antifungal activity against Candida auris assessed as FICI in presence of voriconazole; format: functional, Candidozyma auris; how it was run: as §1
Candida parapsilosis [18] = experiment: Antifungal activity against Candida parapsilosis assessed as FICI in presence of itraconazole; format: functional; how it was run: as §1
Cryptococcus neoformans [19] = experiment: Antifungal activity against Cryptococcus neoformans H99 assessed as FICI in presence of voriconazole; format: functional, var grubii H99; how it was run: as §1
[20] = Selectivity index, ratio of LD50 for human A549 cells to MIC80 for Cryptococcus neoformans H99; format: toxicity; conditions: read-out: Selectivity Index
How it was run: (§7)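 SI = LD₅₀/MIC₈₀. Cytotoxicity: A549 or HepG2 cells (DMEM, 10% FBS, passage 7, 10⁵ cells/well) adhered 14 h, then exposed to 0.03–128 μg/mL for 24 or 48 h at 37°C, 5% CO₂; MTT 4 h, formazan dissolved in DMSO, read at 570 nm. MIC₈₀ against C. neoformans from broth microdilution in HEPES-buffered YNB, pH 7.0.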

Cryptococcus neoformans [21] = experiment: Fungicidal activity against Cryptococcus neoformans H99 measured after 72 hrs by time-kill assay; format: functional, var grubii H99; how it was run: as §4
Candida albicans [22] = experiment: Antifungal activity against Candida albicans assessed as FICI in presence of voriconazole; format: functional; how it was run: as §1
Candida albicans [23] = experiment: Antifungal activity against Candida albicans assessed as FICI in presence of caspofungin; format: functional; how it was run: as §1
[24] = Selectivity index, ratio of LD50 for human HepG2 cells to MIC80 for Cryptococcus neoformans H99; format: toxicity; conditions: read-out: Selectivity Index; how it was run: as §7
Pichia kudriavzevii [25] = experiment: Antifungal activity against Candida krusei 6258 assessed as FICI in presence of itraconazole; format: functional; how it was run: as §1
Cryptococcus neoformans [26] = experiment: Antifungal activity against Cryptococcus neoformans H99 assessed as FICI in presence of itraconazole; format: functional, var grubii H99; how it was run: as §1
Pichia kudriavzevii [27] = experiment: Antifungal activity against fluconazole-resistant Candida krusei assessed as FICI in presence of itraconazole; format: functional; how it was run: as §2
Pichia kudriavzevii [28] = experiment: Antifungal activity against multi-drug resistant Candida krusei measured after 24 to 72 hrs; format: functional; how it was run: as §3
Cryptococcus neoformans [29] = experiment: Antifungal activity against Cryptococcus neoformans H99 assessed as FICI in presence of amphotericin B; format: functional, var grubii H99; how it was run: as §1
[Candida] auris [30] = Antifungal activity against Candida auris measured after 24 to 72 hrs; format: functional; conditions: Candidozyma auris; how it was run: as §6
Pichia kudriavzevii [31] = experiment: Antifungal activity against fluconazole-resistant Candida krusei assessed as FICI in presence of fluconazole; format: functional; how it was run: as §2
Candida albicans [32] = experiment: Antifungal activity against Candida albicans measured after 24 to 72 hrs; format: functional; how it was run: as §6
Candida parapsilosis [33] = experiment: Antifungal activity against Candida parapsilosis assessed as FICI in presence of fluconazole; format: functional; how it was run: as §1
Cryptococcus neoformans [34] = experiment: Antifungal activity against Cryptococcus neoformans H99 assessed as FICI in presence of fluconazole; format: functional, var grubii H99; how it was run: as §1
Candida parapsilosis [35] = experiment: Antifungal activity against Candida parapsilosis measured after 24 to 72 hrs; format: functional; conditions: Lodderomyces parapsilosis; how it was run: as §6
Candida albicans [36] = experiment: Antifungal activity against Candida albicans assessed as FICI in presence of itraconazole; format: functional; how it was run: as §1
Pichia kudriavzevii [37] = experiment: Antifungal activity against fluconazole-resistant Candida krusei assessed as FICI in presence of caspofungin; format: functional; how it was run: as §2
Pichia kudriavzevii [38] = experiment: Antifungal activity against Candida krusei 6258 assessed as FICI in presence of fluconazole; format: functional; how it was run: as §1

Question: For `O=C(N/N=C/c1cc(Br)ccc1O)c1ccc(Br)cc1Br`, which “fractional inhibitory concentration index (FICI)” value ([Candida] auris [1]) is on record?
Answer: 2

Question: What about the “fractional inhibitory concentration index (FICI)” value (Pichia kudriavzevii [2]) of the same compound?
Answer: 1.06

Question: And the “fractional inhibitory concentration index (FICI)” value (Aspergillus fumigatus [3])?
Answer: 0.484

Question: What about the “fractional inhibitory concentration index (FICI)” value (Pichia kudriavzevii [4]) of the same compound?
Answer: 1.002

Question: What about the “fractional inhibitory concentration index (FICI)” value (Aspergillus fumigatus [5]) of the same compound?
Answer: 2

Question: What about the “fractional inhibitory concentration index (FICI)” value (Pichia kudriavzevii [6]) of the same compound?
Answer: 1.063

Question: And the “fractional inhibitory concentration index (FICI)” value (Candida parapsilosis [7])?
Answer: 1.5

Question: What about the MIC80 (Pichia kudriavzevii [8]) of the same compound?
Answer: 8 µg/mL (≈ 16.8 µM)

Question: What about the “fractional inhibitory concentration index (FICI)” value (Candida albicans [9]) of the same compound?
Answer: 2

Question: And the “fractional inhibitory concentration index (FICI)” value ([Candida] auris [10])?
Answer: 1.016

Question: And the Activity (Cryptococcus neoformans [11])?
Answer: Dose-dependent effect

Question: And the CC50 (A549)?
Answer: 64 µg/mL (≈ 134 µM)

Question: What about the “fractional inhibitory concentration index (FICI)” value (Candida parapsilosis [12]) of the same compound?
Answer: 0.135

Question: And the MIC80 (Aspergillus fumigatus [13])?
Answer: > 16 µg/mL

Question: What about the “fractional inhibitory concentration index (FICI)” value (Aspergillus fumigatus [14]) of the same compound?
Answer: 0.515

Question: And the “fractional inhibitory concentration index (FICI)” value ([Candida] auris [15])?
Answer: 2

Question: And the CC50 (HepG2)?
Answer: 64 µg/mL (≈ 134 µM)

Question: And the MIC80 (Cryptococcus neoformans [16])?
Answer: 0.06 µg/mL (≈ 0.126 µM)

Question: What about the “fractional inhibitory concentration index (FICI)” value ([Candida] auris [17]) of the same compound?
Answer: 1.125

Question: What about the “fractional inhibitory concentration index (FICI)” value (Candida parapsilosis [18]) of the same compound?
Answer: 2.098

Question: What about the “fractional inhibitory concentration index (FICI)” value (Cryptococcus neoformans [19]) of the same compound?
Answer: 0.072

Question: And the selectivity ratio [20]?
Answer: 1070

Question: What about the MFC100 (Cryptococcus neoformans [21]) of the same compound?
Answer: 0.06 µg/mL (≈ 0.126 µM)

Question: What about the “fractional inhibitory concentration index (FICI)” value (Candida albicans [22]) of the same compound?
Answer: 0.256

Question: And the “fractional inhibitory concentration index (FICI)” value (Candida albicans [23])?
Answer: 0.502

Question: What about the selectivity ratio [24] of the same compound?
Answer: 1070

Question: What about the “fractional inhibitory concentration index (FICI)” value (Pichia kudriavzevii [25]) of the same compound?
Answer: 2.015

Question: What about the “fractional inhibitory concentration index (FICI)” value (Cryptococcus neoformans [26]) of the same compound?
Answer: 0.072

Question: And the “fractional inhibitory concentration index (FICI)” value (Pichia kudriavzevii [27])?
Answer: 0.375

Question: What about the MIC80 (Pichia kudriavzevii [28]) of the same compound?
Answer: > 16 µg/mL

Question: And the “fractional inhibitory concentration index (FICI)” value (Cryptococcus neoformans [29])?
Answer: 0.086

Question: And the MIC80 ([Candida] auris [30])?
Answer: > 16 µg/mL

Question: What about the “fractional inhibitory concentration index (FICI)” value (Pichia kudriavzevii [31]) of the same compound?
Answer: 2

Question: What about the MIC80 (Candida albicans [32]) of the same compound?
Answer: > 16 µg/mL

Question: And the “fractional inhibitory concentration index (FICI)” value (Candida parapsilosis [33])?
Answer: 1.015

Question: What about the “fractional inhibitory concentration index (FICI)” value (Cryptococcus neoformans [34]) of the same compound?
Answer: 0.065

Question: What about the MIC80 (Candida parapsilosis [35]) of the same compound?
Answer: 8 µg/mL (≈ 16.8 µM)

Question: And the “fractional inhibitory concentration index (FICI)” value (Candida albicans [36])?
Answer: 0.128

Question: And the “fractional inhibitory concentration index (FICI)” value (Pichia kudriavzevii [37])?
Answer: 2

Question: What about the “fractional inhibitory concentration index (FICI)” value (Pichia kudriavzevii [38]) of the same compound?
Answer: 1.002
